From ChEMBL document CHEMBL1250484, “Synthesis and antioxidant activity of quinolinobenzothiazinones” (2010)

Organism: Mus musculus
Assay: Antioxidant activity in Swiss albino mouse assessed as lipid peroxidation level measured per mg of tissue after 7 days
Assay type: functional, organism-based
Method in brief: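 Male random-bred Swiss albino mice (24 ± 2 g) dosed orally once daily for 7 days with compound in 0.1 ml double-distilled water; controls water only. Liver perfused with cold 0.9% NaCl, homogenized 10% w/v in tris-KCl pH 7.4. TBARS: sample with tris-KCl, 30% TCA, 52 mM TBA, 25 min at 80 °C, centrifuged; supernatant read at 531.8 nm, expressed as malondialdehyde per mg protein.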

| SMILES | Activity [nmol] |
| --- | --- |
| Cc1cccc2c1Nc1c(c(=O)[nH]c3c(C)cccc13)S2 | 6.72 |
| Cc1ccc2[nH]c(=O)c3c(c2c1)Nc1c(C)cccc1S3 | 6.69 |
| COc1cccc2c3c(c(=O)[nH]c12)Sc1cc(Br)ccc1N3 | 6.51 |
| COc1cccc2c1Nc1c(c(=O)[nH]c3c(OC)cccc13)S2 | 6.81 |
| Cc1ccc2[nH]c(=O)c3c(c2c1)Nc1c(cccc1C(F)(F)F)S3 | 6.53 |
| Cc1ccc2[nH]c(=O)c3c(c2c1)Nc1ccc(Br)cc1S3 | 6.42 |

Organism: Mus musculus
Assay: Antioxidant activity in Swiss albino mouse assessed as reduced glutathione level measured per mg of tissue after 7 days
Assay type: functional
Method in brief: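 Male Swiss albino mice (24 ± 2 g) given compound orally in 0.1 ml double-distilled water daily for 7 days; controls got water. Perfused liver homogenized 10% w/v in tris-KCl pH 7.4, precipitated with 25% TCA, centrifuged. 0.1 ml supernatant mixed with 2 ml 0.6 mM DTNB and 0.9 ml […] pH 8.0; absorbance at 412 nm for GSH.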

| SMILES | Activity [nmol] |
| --- | --- |
| Cc1cccc2c1Nc1c(c(=O)[nH]c3c(C)cccc13)S2 | 4.51 |
| Cc1ccc2[nH]c(=O)c3c(c2c1)Nc1c(C)cccc1S3 | 4.5 |
| COc1cccc2c3c(c(=O)[nH]c12)Sc1cc(Br)ccc1N3 | 5.01 |
| COc1cccc2c1Nc1c(c(=O)[nH]c3c(OC)cccc13)S2 | 4.8 |
| Cc1ccc2[nH]c(=O)c3c(c2c1)Nc1c(cccc1C(F)(F)F)S3 | 4.9 |
| Cc1ccc2[nH]c(=O)c3c(c2c1)Nc1ccc(Br)cc1S3 | 5 |

Test system: not listed separately
Assay: Antioxidant activity assessed as ABTS radical scavenging activity after 4 mins
Assay type: functional
Method in brief: (§1)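 ABTS radical cation made from 7 mM ABTS in deionized water plus potassium persulphate (2.45 mM), kept dark at room temperature 12–16 h, then diluted with ethanol to A734 0.700 ± 0.020. 1 ml of this added to 10 µl compound; absorbance at 734 nm read at 30 °C at 1–6 min after mixing. Triplicate determinations.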

| SMILES | deltaA |
| --- | --- |
| Cc1cccc2c1Nc1c(c(=O)[nH]c3c(C)cccc13)S2 | 0.61 |
| Cc1ccc2[nH]c(=O)c3c(c2c1)Nc1c(C)cccc1S3 | 0.52 |
| COc1cccc2c3c(c(=O)[nH]c12)Sc1cc(Br)ccc1N3 | 0.098 |
| COc1cccc2c1Nc1c(c(=O)[nH]c3c(OC)cccc13)S2 | 0.052 |
| Cc1ccc2[nH]c(=O)c3c(c2c1)Nc1c(cccc1C(F)(F)F)S3 | 0.318 |
| Cc1ccc2[nH]c(=O)c3c(c2c1)Nc1ccc(Br)cc1S3 | 0.406 |

Test system: Radical scavenging activity
Assay: Antioxidant activity assessed as DPPH radical scavenging activity at 1 mg/ml
Assay type: functional
Method in brief: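 Compound stock 1 mg/ml in methanol; 50 µl added to 5 ml 0.004% methanolic DPPH. Incubated 30 min in dark at room temperature, absorbance at 517 nm against blank. Percent inhibition calculated by formula; triplicate.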

| SMILES | inhibition [%] |
| --- | --- |
| Cc1cccc2c1Nc1c(c(=O)[nH]c3c(C)cccc13)S2 | 2.71 |
| Cc1ccc2[nH]c(=O)c3c(c2c1)Nc1c(C)cccc1S3 | 8.33 |
| COc1cccc2c3c(c(=O)[nH]c12)Sc1cc(Br)ccc1N3 | 53.8 |
| COc1cccc2c1Nc1c(c(=O)[nH]c3c(OC)cccc13)S2 | 54.3 |
| Cc1ccc2[nH]c(=O)c3c(c2c1)Nc1c(cccc1C(F)(F)F)S3 | 22.4 |
| Cc1ccc2[nH]c(=O)c3c(c2c1)Nc1ccc(Br)cc1S3 | 13.7 |

Test system: not listed separately
Assay: Antioxidant activity assessed as ABTS radical scavenging activity after 1 min
Assay type: functional
Method in brief: as §1

| SMILES | deltaA |
| --- | --- |
| Cc1cccc2c1Nc1c(c(=O)[nH]c3c(C)cccc13)S2 | 0.62 |
| Cc1ccc2[nH]c(=O)c3c(c2c1)Nc1c(C)cccc1S3 | 0.56 |
| COc1cccc2c3c(c(=O)[nH]c12)Sc1cc(Br)ccc1N3 | 0.141 |
| COc1cccc2c1Nc1c(c(=O)[nH]c3c(OC)cccc13)S2 | 0.055 |
| Cc1ccc2[nH]c(=O)c3c(c2c1)Nc1c(cccc1C(F)(F)F)S3 | 0.328 |
| Cc1ccc2[nH]c(=O)c3c(c2c1)Nc1ccc(Br)cc1S3 | 0.412 |

Test system: not listed separately
Assay: Antioxidant activity assessed as ABTS radical scavenging activity after 2 mins
Assay type: functional
Method in brief: as §1

| SMILES | deltaA |
| --- | --- |
| Cc1cccc2c1Nc1c(c(=O)[nH]c3c(C)cccc13)S2 | 0.61 |
| Cc1ccc2[nH]c(=O)c3c(c2c1)Nc1c(C)cccc1S3 | 0.52 |
| COc1cccc2c3c(c(=O)[nH]c12)Sc1cc(Br)ccc1N3 | 0.098 |
| COc1cccc2c1Nc1c(c(=O)[nH]c3c(OC)cccc13)S2 | 0.052 |
| Cc1ccc2[nH]c(=O)c3c(c2c1)Nc1c(cccc1C(F)(F)F)S3 | 0.318 |
| Cc1ccc2[nH]c(=O)c3c(c2c1)Nc1ccc(Br)cc1S3 | 0.406 |

Test system: not listed separately
Assay: Antioxidant activity assessed as ABTS radical scavenging activity after 6 mins
Assay type: functional
Method in brief: as §1

| SMILES | deltaA |
| --- | --- |
| Cc1cccc2c1Nc1c(c(=O)[nH]c3c(C)cccc13)S2 | 0.61 |
| Cc1ccc2[nH]c(=O)c3c(c2c1)Nc1c(C)cccc1S3 | 0.52 |
| COc1cccc2c3c(c(=O)[nH]c12)Sc1cc(Br)ccc1N3 | 0.095 |
| COc1cccc2c1Nc1c(c(=O)[nH]c3c(OC)cccc13)S2 | 0.052 |
| Cc1ccc2[nH]c(=O)c3c(c2c1)Nc1c(cccc1C(F)(F)F)S3 | 0.318 |
| Cc1ccc2[nH]c(=O)c3c(c2c1)Nc1ccc(Br)cc1S3 | 0.406 |
